Activity calls are given as the source filed them. No cut-off for these calls is given here.

As a reminder, the GI50 is the concentration that inhibits growth by half.

The subject of one data set is MDA-MB-468. Nature of the data set: Growth inhibition of human MDA-MB-468 cells after 72 hrs by MTT assay. The data set is classed as functional. The conditions noted are these: MDA-MB-468, 72 h. In short, it runs like this:
(§1)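 MTT assay in triple-negative breast cancer cells; 72 h continuous compound exposure; top concentration tested 100 μM. GI50 is the concentration giving 50% growth inhibition over 72 h. Values are mean ± SD of at least two independent experiments, each run in duplicate.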

For a further data set, the system named is MDA-MB-231. Nature of the data set: Growth inhibition of human MDA-MB-231 cells after 72 hrs by MTT assay. Particulars: MDA-MB-231, 72 h. The data set is classed as functional. In outline:
as §1
In general terms: Formazan colour is commonly taken as a measure of viable cells.

For a further data set, the system named is HEK-293T. Nature of the data set: Inhibition of CREB binding protein (unknown origin) expressed in HEK293T cells assessed as reduction in CREB-mediated gene transcription up to 10 uM by CREB reporter gene assay. Particulars: Homo sapiens. The data set is classed as cell-based. In outline:
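CREB-mediated gene transcription measured with a CREB reporter assay in HEK 293T cells; compound tested at concentrations up to 10 μM.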

In data set [1] the target is T1, Dihydrofolate reductase (Homo sapiens) (UniProt P00374).
T1 sequence (whole entry): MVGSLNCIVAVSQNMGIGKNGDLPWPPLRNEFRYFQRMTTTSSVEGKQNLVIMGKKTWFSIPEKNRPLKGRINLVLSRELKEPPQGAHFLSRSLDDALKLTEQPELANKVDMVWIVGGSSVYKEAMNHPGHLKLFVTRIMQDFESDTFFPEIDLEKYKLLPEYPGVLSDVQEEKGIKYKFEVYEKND
In words: Inhibition of human DHFR up to 10 uM.

The test system of data set [2] is HMEC. Nature of the data set: Toxicity against HMEC at 10 uM after 24 hrs by MTT assay. The data set is classed as cell-based. The conditions noted are these: human. In outline: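 HMEC given a 24 h drug treatment; toxicity assessed at concentrations up to 10 μM.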
For data set [3], the system named is HMEC. In words: Toxicity against HMEC at 10 uM after 72 hrs by MTT assay. Format: cell-based. The conditions noted are these: human. In outline: (§2)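 Normal human mammary epithelial cells (HMEC) exposed to compound continuously for 72 h; toxicity read at concentrations from 0.1 μM up to 10 μM.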
In data set [4] the test system is HMEC. Nature of the data set: Toxicity against HMEC up to 5 uM after 72 hrs by MTT assay. The data set is classed as cell-based. The conditions noted are these: human. In short, it runs like this: as §2
The test system of data set [5] is HMEC. In words: Toxicity against HMEC at 0.1 uM after 72hrs by MTT assay. Format: cell-based. Particulars: human. In short, it runs like this: as §2

Turning to `CCCC(=O)Nc1nc(N)nc2ccc3[nH]ccc3c12`, the GI50 was 26.3 µM in the data set on MDA-MB-468 and 26.9 µM in the data set with MDA-MB-231.

`CC(=O)Nc1nc(NC(C)=O)c2c(ccc3[nH]ccc32)n1`: the GI50 in the data set with MDA-MB-468 and with MDA-MB-231 was greater than 100 µM each time.

On to `CC(C)C(=O)Nc1nc(N)c2c(ccc3[nH]ccc32)n1`, for which the GI50 stood at 29.8 µM in the data set with MDA-MB-468 and 39.7 µM in the data set on MDA-MB-231.

For the molecule `Nc1nc(N)c2c(ccc3[nH]ccc32)n1`, the GI50 in the data set with MDA-MB-468 is 3.34 µM; in the data set on MDA-MB-231, 4.13 µM.

Consider `CC(C)C(=O)Nc1nc(N)nc2ccc3[nH]ccc3c12`, for which the GI50 in the data set with MDA-MB-468 and in the data set with MDA-MB-231 was greater than 100 µM each time.

Regarding `CC(=O)Nc1nc(N)c2c(ccc3[nH]ccc32)n1`, the GI50 with MDA-MB-468 is 53.5 µM; with MDA-MB-231 it was 27.2 µM.

On to `CC(=O)Nc1nc(N)nc2ccc3[nH]ccc3c12`, for which the figures for the GI50 in the data set with MDA-MB-468 and with MDA-MB-231 were 56.5 µM and 32.6 µM, respectively.

On to `Nc1nc(NC(=O)c2ccc3ccccc3c2)c2c(ccc3[nH]ccc32)n1`, for which the GI50 turned out to be 8.91 µM with MDA-MB-468 and 8.46 µM with MDA-MB-231.

As to `CC(C)(C)[Si](C)(C)OCCCCC(=O)Nc1nc(N)nc2ccc3[nH]ccc3c12`, the values for the GI50 in the data set on MDA-MB-468 and in the data set on MDA-MB-231 were 11.1 µM and 15.6 µM, respectively.

Take `CC(C)(C)[Si](C)(C)OCCCCC(=O)Nc1nc(N)c2c(ccc3[nH]ccc32)n1`: the GI50 in the data set on MDA-MB-468 turned out to be 2.24 µM; in the data set on MDA-MB-231, 2.43 µM.

As to `CCC(=O)Nc1nc(N)nc2ccc3[nH]ccc3c12`, the GI50 was 20.3 µM with MDA-MB-468 and 18.7 µM with MDA-MB-231.

On to `Nc1nc(NC(=O)c2ccc3ccccc3c2)nc2ccc3[nH]ccc3c12`, for which the inhibition result (in the data set with HEK-293T; in data set [1]) was “inactive” throughout. The Activity result in the data set with HMEC [2] is on record as “Non-toxic”; with HMEC [3], “Toxic”; with HMEC [4], “Non-toxic”. Further, the results for the GI50 with MDA-MB-468 and in the data set with MDA-MB-231 were 0.44 µM and 1.6 µM, respectively.

With `COc1cccc2c1C(=O)c1c(O)c3c(c(O)c1C2=O)C[C@@](O)(C(=O)CO)C[C@@H]3O[C@H]1C[C@H](N)[C@H](O)[C@H](C)O1` [DOXORUBICIN], in the data set with HMEC [5], the Activity result is “Toxic”. Also, the GI50 with MDA-MB-468 was found to be 0.085 µM; with MDA-MB-231, 0.15 µM.

`CCCC(=O)Nc1nc(N)c2c(ccc3[nH]ccc32)n1`: the GI50 turned out to be 27.4 µM in the data set with MDA-MB-468 and 25.5 µM with MDA-MB-231.

Turning to `CCC(=O)Nc1nc(N)c2c(ccc3[nH]ccc32)n1`, the GI50 in the data set with MDA-MB-468 was found to be 24.4 µM; in the data set on MDA-MB-231, 21.4 µM.
